The source made the active and inactive calls. The calls are words filed in the database; no cut-off is given here.
What was measured:
[1] = target: D(1A) dopamine receptor (Rattus norvegicus) (UniProt P18901); assay: Displacement of [3H]SCH-23390 from dopamine D1 receptor in rat corpus striatum membrane at 100nM; type: cell membranes
[2] = target: D(2) dopamine receptor (Rattus norvegicus) (UniProt P61169); assay: Displacement of [3H]spiperone from dopamine D2 receptor in rat corpus striatum membrane at 100nM; type: cell membranes
D(2) dopamine receptor (Rattus norvegicus), sequence (P61169 whole entry): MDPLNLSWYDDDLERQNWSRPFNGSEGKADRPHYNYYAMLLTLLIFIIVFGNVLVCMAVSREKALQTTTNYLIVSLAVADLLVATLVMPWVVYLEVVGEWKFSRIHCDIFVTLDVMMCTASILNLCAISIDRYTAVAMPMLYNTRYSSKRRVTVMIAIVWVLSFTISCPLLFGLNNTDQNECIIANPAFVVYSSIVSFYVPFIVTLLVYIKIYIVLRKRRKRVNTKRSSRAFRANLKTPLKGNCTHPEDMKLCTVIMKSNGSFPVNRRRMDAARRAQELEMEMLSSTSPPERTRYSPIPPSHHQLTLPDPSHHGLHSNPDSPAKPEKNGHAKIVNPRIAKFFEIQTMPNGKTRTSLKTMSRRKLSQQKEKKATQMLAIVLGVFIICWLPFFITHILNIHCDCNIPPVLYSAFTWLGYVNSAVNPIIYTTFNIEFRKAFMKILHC
Procedure, shortened: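 Inhibition of [3H]spiperone binding (0.50 nM; Kd 0.20 nM) to dopamine receptors in rat corpus striatum membranes, in vitro. Displacement was measured at a single fixed test concentration.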

Rattus norvegicus [3] = assay: Effect on striatal dopamine release in rat at 1umol/kg, sc; type: functional, organism-based
Procedure, shortened: (§1)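 Striatal microdialysis in freely moving rats, done by a previously described procedure. Doses were given sc or po. Dopamine levels are expressed relative to basal dopamine levels, as mean (SEM) from four rats.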

[4] = target: T1, D(4) dopamine receptor (Homo sapiens) (UniProt P21917); assay: Displacement of [3H]nemonapride from human dopamine D4 receptor at 50nM
T1 sequence (whole entry): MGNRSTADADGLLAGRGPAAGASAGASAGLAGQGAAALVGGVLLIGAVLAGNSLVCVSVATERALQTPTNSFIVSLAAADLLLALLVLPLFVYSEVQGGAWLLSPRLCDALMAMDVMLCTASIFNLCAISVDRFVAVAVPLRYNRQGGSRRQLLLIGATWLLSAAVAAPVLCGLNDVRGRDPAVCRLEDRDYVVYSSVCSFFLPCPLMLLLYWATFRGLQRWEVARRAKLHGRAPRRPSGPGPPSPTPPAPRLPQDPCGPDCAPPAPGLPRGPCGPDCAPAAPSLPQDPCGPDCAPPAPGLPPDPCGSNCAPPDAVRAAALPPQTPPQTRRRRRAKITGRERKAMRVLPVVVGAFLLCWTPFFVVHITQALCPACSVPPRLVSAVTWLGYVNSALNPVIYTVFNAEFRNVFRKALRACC
Procedure, shortened: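 Inhibition of [3H]nemonapride binding (0.50 nM; Kd 0.20 nM) to cloned human D4 receptors, in vitro. Displacement was measured at a single fixed test concentration.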

[5] = target: D(3) dopamine receptor (Homo sapiens) (UniProt P35462); assay: Displacement of [3H]spiperone from human dopamine D3 receptor expressed in CHO cells at 50nM; type: cell-based
D(3) dopamine receptor (Homo sapiens), sequence (P35462 whole entry): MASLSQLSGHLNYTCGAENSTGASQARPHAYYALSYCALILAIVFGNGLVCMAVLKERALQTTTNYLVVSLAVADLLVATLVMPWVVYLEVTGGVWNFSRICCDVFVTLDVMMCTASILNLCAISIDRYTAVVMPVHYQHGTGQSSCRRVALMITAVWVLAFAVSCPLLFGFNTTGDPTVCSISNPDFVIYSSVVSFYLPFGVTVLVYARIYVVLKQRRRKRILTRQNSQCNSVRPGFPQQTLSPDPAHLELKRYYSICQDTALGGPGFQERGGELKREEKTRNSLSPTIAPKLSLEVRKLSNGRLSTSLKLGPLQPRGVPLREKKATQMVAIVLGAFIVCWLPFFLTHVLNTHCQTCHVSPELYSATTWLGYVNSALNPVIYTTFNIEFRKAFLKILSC
Procedure, shortened: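 CHO membranes with cloned human D3 (26 µg protein) in 25 mM Tris-HCl pH 7.4, 6.0 mM MgCl2, 1.0 mM EDTA. […] Incubated 60 min at 25 °C, filtered on PEI-treated GF/C, and counted by scintillation. Measured at a single test concentration.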

Rattus norvegicus [6] = assay: Decrease in striatal dopamine levels in rat at 1 nmol/kg, sc; type: functional; set-up: scale not given: the % may be the effect or the level left; procedure, shortened: as §1
Rattus norvegicus [7] = assay: Decrease in striatal dopamine levels in rat at 3 nmol/kg, sc; type: functional; set-up: scale not given: the % may be the effect or the level left; procedure, shortened: as §1
Rattus norvegicus [8] = assay: Decrease in striatal dopamine levels in rat at 10 nmol/kg, sc; type: functional; set-up: scale not given: the % may be the effect or the level left; procedure, shortened: as §1
Rattus norvegicus [9] = assay: Decrease in striatal dopamine levels in rat at 3 nmol/kg, po; type: functional; set-up: scale not given: the % may be the effect or the level left; procedure, shortened: as §1
Rattus norvegicus [10] = assay: Decrease in striatal dopamine levels in rat at 10 nmol/kg, po; type: functional; set-up: scale not given: the % may be the effect or the level left; procedure, shortened: as §1

D(1A) dopamine receptor (Rattus norvegicus), sequence (P18901 whole entry): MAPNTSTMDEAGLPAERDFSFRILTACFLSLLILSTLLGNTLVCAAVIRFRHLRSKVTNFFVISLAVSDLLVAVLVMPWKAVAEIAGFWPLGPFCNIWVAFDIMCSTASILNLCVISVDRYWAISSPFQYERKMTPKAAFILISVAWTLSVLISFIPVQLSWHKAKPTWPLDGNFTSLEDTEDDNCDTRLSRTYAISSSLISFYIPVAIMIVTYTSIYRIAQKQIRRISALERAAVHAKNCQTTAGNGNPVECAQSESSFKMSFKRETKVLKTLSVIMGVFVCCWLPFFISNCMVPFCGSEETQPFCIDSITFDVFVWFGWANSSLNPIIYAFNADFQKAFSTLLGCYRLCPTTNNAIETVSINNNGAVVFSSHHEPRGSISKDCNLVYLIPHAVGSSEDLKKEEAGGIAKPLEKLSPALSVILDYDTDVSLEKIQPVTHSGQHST

CCCN1CCCC2CC3=C(CCCC3=O)CC21 (single isomer, unassigned; (+))
Activity [1]: 7%
Activity [2]: 3%
Activity (Rattus norvegicus [3]): inactive
Activity [4]: -19%
Activity [5]: 28%

CCCN1CCCC2CC3=C(CCCC3=O)CC21 (single isomer, unassigned; (-)) [listing 1 of 2 here]
Activity (Rattus norvegicus [6]): 20%
Activity (Rattus norvegicus [7]): 20%
Activity (Rattus norvegicus [8]): 20%
Activity (Rattus norvegicus [9]): 45%
Activity (Rattus norvegicus [10]): 60%

CCCN1CCCC2CC3=C(CCCC3=O)CC21 (single isomer, unassigned; (-)) [listing 2 of 2 here]
Activity [1]: -1%
Activity [2]: 15%
Activity [4]: -4%
Activity [5]: 23%

Source: ChEMBL document CHEMBL1138119, “Extremely potent orally active benzo[g]quinoline analogue of the dopaminergic prodrug: 1-propyl-trans-2,3,4,4a,5,7,8,9,10,10a-decahydro-1H-benzo-[g]quinolin-6-one [corrected]” (2006)
